Activity calls are given as the source filed them. The rule behind the calls is not given here.
Legend:
[1] = system: Ferriprotoporphyrin IX; assay: Inhibition of ferriprotoporphyrin 9 biomineralization; type: functional
Summary of the method: (§1)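 β-Hematin formation: hemin chloride (0.5 mg/mL in DMSO) with 0.5 M sodium acetate pH 4.4 and drug dilutions, 37 °C for 18–24 h. Pellet washed with DMSO, dissolved in 0.1 N NaOH, A405 read. Percent inhibition relative to solvent control. IC₅₀ derived, or percent inhibition at 1 mg/mL (highest concentration) given when no IC₅₀.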

[2] = Selectivity index, ratio of IC50 for rat L6 cells to IC50 for Trypanosoma brucei rhodesiense STIB900; type: functional
Summary of the method: (§2)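 Ratio of the IC₅₀ on L-6 rat skeletal myoblasts to the parasite IC₅₀. Cytotoxicity measured in RPMI 1640 with L-glutamine and 10% FBS, serial dilutions 90 to 0.123 µg/mL, duplicate. After 72 h, Alamar blue (resazurin) added for 2 h. Fluorescence read at ex 536 / em 588 nm.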

[3] = system: Trypanosoma brucei rhodesiense; assay: Antitrypanosomal activity against Trypanosoma brucei rhodesiense STIB900 infected NMRI mouse assessed as survival of animals administered at 20 mg/kg, ip after 4 days; type: functional; details: route intraperitoneal
Summary of the method: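 Mice infected ip with 2 × 10⁴ bloodstream forms of T. b. rhodesiense STIB900. Groups of four treated ip on days 3–6, untreated control group. Parasitemia checked every second day to day 14, then twice weekly to day 60. Deaths recorded for mean survival time. Surviving aparasitemic mice at 60 days counted as cured.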

[4] = Binding affinity for DNA assessed as thermal melting temperature
Summary of the method: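 Thermal melting of poly(dA)·poly(dT): DNA at 40 µM base with compound at 12 µM (ratio 0.3) in MES 0.01 M / EDTA 0.001 M buffer, pH 6.25. A260 followed from 20 to 95 °C at 0.5 °C/min. Value is ΔTm.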

[5] = Selectivity index, ratio of IC50 for rat L6 cells to IC50 for Plasmodium falciparum K1; type: functional; summary of the method: as §2
[6] = system: L6; assay: Cytotoxicity against rat L6 cells; type: cell-based
[7] = system: Trypanosoma brucei rhodesiense; assay: Antitrypanosomal activity against Trypanosoma brucei rhodesiense STIB900 infected NMRI mouse assessed as number of cured animals at 20 mg/kg, ip after 4 days; type: functional, organism-based; design: dose 20 mg/kg
Summary of the method: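 Mice infected ip with 2 × 10⁴ STIB900 bloodstream forms. Groups of four treated ip on days 3–6, with an untreated control group. Parasitemia checked every second day to day 14, then twice weekly to day 60. Mice surviving and aparasitemic at 60 days counted as cured.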

[8] = system: Trypanosoma brucei rhodesiense; assay: Antitrypanosomal activity against Trypanosoma brucei rhodesiense STIB900; type: functional, organism-based
Summary of the method: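 Bloodstream forms (10⁴ per well) in MEM with 15% heat-inactivated horse serum, 25 mM HEPES, 2-mercaptoethanol, hypoxanthine. 3-fold serial dilutions from 90 to 0.123 µg/mL, in duplicate. Incubation 72 h at 37 °C, 5% CO₂. Resazurin then added for 2–4 h more. Fluorescence read at ex 536 / em 588 nm.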

[9] = system: Plasmodium falciparum; assay: Antiplasmodial activity against Plasmodium falciparum K1 in [3H]hypoxanthine incorporation assay; type: functional, organism-based; details: K1, 72 h
Summary of the method: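 K1 erythrocytic stages in RPMI 1640 without hypoxanthine with AlbuMax, human A⁺ red cells at 2.5% hematocrit, 0.3% parasitemia. Compounds taken from 10 mg/mL DMSO stock, tested as serial doubling dilutions at 37 °C in 4% CO₂/3% O₂/93% N₂. After 48 h, ³H-hypoxanthine (0.5 µCi) added for 24 h more; incorporation by scintillation counting. IC₅₀ from sigmoidal curves.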

[10] = system: Ferriprotoporphyrin IX; assay: Inhibition of ferriprotoporphyrin 9 biomineralization at 1 mg/ml; type: functional; summary of the method: as §1
[11] = system: Mus musculus; assay: Toxicity in Plasmodium berghei ANKA infected NMRI mice (Mus musculus) at 50 mg/kg, intraperitoneally for 4 days; type: organism-based; design: dose 50 mg/kg, route intraperitoneal; details: in vivo, ip, 96 h
Summary of the method: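 Toxicity recorded in the P. berghei ANKA model. Female NMRI mice (20–22 g), three per group, infected iv with 2 × 10⁷ parasitized erythrocytes. Compound in DMSO diluted 10-fold in water, dosed ip at 4, 24, 48 and 72 h post-infection. Survival followed up to 30 days after infection.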

Structure (SMILES)	IC50 [1] [µM]	Ratio IC50 [2]	Survival [3] [days]	ΔTm [4] [°C]	Ratio IC50 [5]	IC50 [6] [µM]	Activity [7]	IC50 [8] [nM]	IC50 [9] [nM]	inhibition [10] [%]	Activity [11]
Cl.O=C(Nc1ccc(NC2=NCCN2)cc1)Nc1ccc(NC2=NCCN2)cc1	393	852	>60	31	3714	104	Active	122	28	–	–
c1cc(NC2=NCCN2)ccc1CCc1ccc(NC2=NCCN2)cc1	–	646	>60	31.2	2181	34.9	Active	54	16	0	–
N=C(N)Nc1ccc(CCc2ccc(NC(=N)N)cc2)cc1	–	24	–	26.1	57	1.09	–	45	19	0	Toxic
Cl.N=C(N)Nc1ccc(C2CCN(c3ccc(NC(=N)N)cc3)CC2)cc1	–	111	–	30	585	24	–	217	41	0	Toxic
CCOC(CNC(=N)Nc1ccc(Nc2ccc(NC(=N)NCC(OCC)OCC)cc2)cc1)OCC	162	>767	–	13.6	>1548	> 175	–	228	113	–	–
Cl.N=C(N)Nc1ccc(NC(=O)Nc2ccc(NC(=N)N)cc2)cc1	–	>1256	–	24.1	>2547	> 235	–	187	96	0	Toxic
Cl.Cl.N=C(N)Nc1ccc(NC(=O)c2ccc(NC(=N)N)cc2)cc1	–	319	>60	40.1	209	11.5	Active	36	55	0	–
N=C(N)Nc1ccc(Nc2ccc(NC(=N)N)cc2)cc1	–	30	–	29.6	36	0.65	–	22	18	0	–
N=C(N)Nc1ccc(Cc2ccc(NC(=N)N)cc2)cc1	–	17	–	15	88	2.8	–	161	32	0	–
N=C(N)Nc1ccc(Sc2ccc(NC(=N)N)cc2)cc1	–	26	–	20.1	76	2.66	–	102	35	0	–
c1cc2c(cc1NC1=NCCN1)Cc1cc(NC3=NCCN3)ccc1-2	491	17020	–	44.1	7252	83.4	–	4.9	11.5	–	–
CC(C)(C)OC(=O)N1CCN(C(=O)OC(C)(C)C)C1=Nc1ccc(Nc2ccc(N=C3N(C(=O)OC(C)(C)C)CCN3C(=O)OC(C)(C)C)cc2)cc1	171	–	–	–	166	9.8	–	48	59	–	–
CCCCC[P+](CCCCC)(CCCCC)Cc1ccc(C(=O)c2ccc(C[P+](CCCCC)(CCCCC)CCCCC)cc2)cc1.[Br-].[Br-]	219	29	–	1.2	223	11.8	–	414	53	–	–
Cl.N=C(N)Nc1ccc(NC(=S)Nc2ccc(NC(=N)N)cc2)cc1	686	29	–	23	26	15.5	–	538	607	–	–
c1cc2c(cc1NC1=NCCN1)Cc1ccc(NC3=NCCN3)cc1C2	161	620	>60	33.2	2000	37.2	Active	60	18.6	–	–
N=C(N)Nc1ccc2c(c1)Cc1ccc(NC(=N)N)cc1C2	–	15	–	31.1	83	0.73	–	50	8.8	0	Toxic
N=C(N)Nc1ccc(Oc2ccc(NC(=N)N)cc2)cc1	–	8	–	22.1	36	1.64	–	196	46	0	–
O=C(c1ccc(NC2=NCCN2)cc1)c1ccc(NC2=NCCN2)cc1	117	–	–	–	>1658	> 214	–	2050	129	–	–
Cl.Cl.O=C(Nc1ccc(NC2=NCCN2)cc1)c1ccc(NC2=NCCN2)cc1	705	7720	>60	47.1	6893	193	Active	25	28	–	–
CC(C)(C)OC(=O)/N=C(/NC(=O)OC(C)(C)C)Nc1ccc(Nc2ccc(N/C(=N\C(=O)OC(C)(C)C)NC(=O)OC(C)(C)C)cc2)cc1	–	–	–	–	48	3.7	–	470	77	45	–
Cl.c1cc(C2CCN(c3ccc(NC4=NCCN4)cc3)CC2)ccc1NC1=NCCN1	–	3474	>47.25	35	12000	132	–	38	11	0	–
